Test results taken from ChEMBL document CHEMBL3867443, “Polyprenylated Tetraoxygenated Xanthones from the Roots of Hypericum monogynum and Their Neuroprotective Activities” (J Nat Prod, 2016).
Active and inactive are the calls of the source. The calls are words filed in the database; no cut-off is given here.

Experiments:
BV-2 = experiment: Inhibition of LPS-induced NO production in […] preincubated for 2 hrs followed by LPS-stimulation measured after 18 hrs by Griess assay; assay type: functional, cell-based; details: Mus musculus
Method in brief: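 BV2 cells seeded at 2.5 × 10^5 cells/mL and preincubated 2 h with compound, then LPS at 100 ng/mL final for 18 h. Supernatant was mixed 1:1 with Griess reagent for 10 min at room temperature and read at 540 nm. Inhibition = (AL − A0 − AC)/(AL − A0) × 100. IC50 reported as mean ± SEM of three independent experiments. L-NMMA was the positive control.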

[1] = Neuroprotective activity in rat PC12 cells assessed as reduction in corticosterone-induced lesions by measuring cell viability at 25 uM pretreated for 24 hrs followed by corticosterone-challenge after 48 hrs by MTT assay; assay type: functional, cell-based; details: PC-12
Method in brief: (§1)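 PC12 cells seeded at 2 × 10^4 cells/well and pretreated 24 h with compound, then 200 μM corticosterone for 48 h. Fluoxetine 12.50 μM was the positive control. MTT absorbance read at 570 nm with 630 nm reference. Viability given as % of untreated control, mean ± SEM of three independent experiments, compared by ANOVA.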

PC-12 = experiment: Decrease in corticosterone-induced intracellular calcium level in rat PC12 cells at 6.25 to 25 uM pretreated for 24 hrs followed by corticosterone-challenge after 48 hrs by Fluo-3AM dye-based flow cytometry; assay type: functional, cell-based
Method in brief: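 PC12 cells were pretreated 24 h with compound (6.25, 12.50, 25.00 μM) or fluoxetine 12.50 μM, then exposed to 200 μM corticosterone for 48 h. Cells were loaded with Fluo-3 AM and analysed by flow cytometry. Results are mean fluorescence intensity relative to vehicle control, mean ± SEM, n = 3.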

[2] = Neuroprotective activity in rat PC12 cells assessed as reduction in corticosterone-induced lesions by measuring cell viability at 6.25 uM pretreated for 24 hrs followed by corticosterone-challenge after 48 hrs by MTT assay; assay type: functional, cell-based; details: PC-12; method in brief: as §1
[3] = Cytotoxicity against […] BV2 cells assessed as cell viability by MTT assay relative to control; assay type: toxicity, cell-based, BV-2; design: concentration or dose not given beside the values; details: mouse, read-out: Activity
Method in brief: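 BV2 microglia in DMEM with 10% heat-inactivated FBS and penicillin/streptomycin, 37 °C, 5% CO2. Viability was read by MTT in the cells used for the NO assay, which received 2 h compound pretreatment and then LPS at 100 ng/mL final for 18 h.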

Rattus norvegicus = species on record: Rattus norvegicus; experiment: Cytotoxicity against rat PC12 cells at 25 uM by MTT assay; assay type: toxicity, cell-based; details: pc-12, 25 µM
Method in brief: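 PC12 cells in DMEM with 10% FBS, 5% horse serum and penicillin/streptomycin, 37 °C, 5% CO2. Seeded at 2 × 10^4 cells/well and exposed to compound at 25.00 μM. Viability was read by MTT.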

[4] = Neuroprotective activity in rat PC12 cells assessed as reduction in corticosterone-induced lesions by measuring cell viability at 12.5 uM pretreated for 24 hrs followed by corticosterone-challenge after 48 hrs by MTT assay; assay type: functional, cell-based; details: PC-12; method in brief: as §1

CNC(=N)NCCC[C@H](N)C(=O)O [TILARGININE]
IC50 (BV-2): 39.3 µM

C=C(C)[C@H](CC=C(C)C)Cc1c(O)c(C[C@@H](CC=C(C)C)C(=C)C)c2oc3c(O)c(O)ccc3c(=O)c2c1O
Activity [1]: 92%
Activity (PC-12): Active
Activity [2]: 78.4%
viability [3]: > 90%
Activity (Rattus norvegicus): Non-Toxic
IC50 (BV-2): 7.47 µM
Activity [4]: 83.8%

C[C@]12C[C@H](O)[C@H]3[C@@H](CCC4=CC(=O)CC[C@@]43C)[C@@H]1CC[C@@H]2C(=O)CO
Activity [1]: 52.8%

C=C(C)[C@H](CC=C(C)C)Cc1c(O)cc2oc3c(O)c(O)ccc3c(=O)c2c1O
Activity [1]: 85.9%
Activity [2]: 75.2%
viability [3]: > 90%
Activity (Rattus norvegicus): Non-Toxic
IC50 (BV-2): 9.6 µM
Activity [4]: 78.8%

C=C(C)C(CC=C(C)C)Cc1c2c(c(O)c3c(=O)c4ccc(O)c(O)c4oc13)C=CC(C)(C)O2 (centres undefined)
Activity [1]: 65.4%
Activity [2]: 64.8%
viability [3]: > 90%
Activity (Rattus norvegicus): Non-Toxic
IC50 (BV-2): > 50 µM
Activity [4]: 71.2%

C=C(C)C(CC=C(C)C)Cc1c(O)cc(O)c2c(=O)c3ccc(O)c(O)c3oc12 (centres undefined)
Activity [1]: 84.1%
Activity [2]: 60.7%
viability [3]: > 90%
Activity (Rattus norvegicus): Non-Toxic
IC50 (BV-2): 8.35 µM
Activity [4]: 78.1%

C=C(C)C(CC=C(C)C)Cc1c(O)c(CC=C(C)C)c(O)c2c(=O)c3ccc(O)c(O)c3oc12 (centres undefined)
Activity [1]: 66%
Activity [2]: 57.5%
viability [3]: > 90%
Activity (Rattus norvegicus): Non-Toxic
IC50 (BV-2): 5.66 µM
Activity [4]: 60.2%

CNCCC(Oc1ccc(C(F)(F)F)cc1)c1ccccc1 (centres undefined)
Activity [4]: 70.5%
